Furin inh = human furin inhibitors, primary screen, biochemical, fluorescence intensity; P09958; purified furin, fluorogenic substrate cleavage; inhibition, % at 20 µM or 30 µM; 0.061% of 220,000 active; in the data active = inhibition above about 25%
Target sequence (P09958 108-714 limits assumed): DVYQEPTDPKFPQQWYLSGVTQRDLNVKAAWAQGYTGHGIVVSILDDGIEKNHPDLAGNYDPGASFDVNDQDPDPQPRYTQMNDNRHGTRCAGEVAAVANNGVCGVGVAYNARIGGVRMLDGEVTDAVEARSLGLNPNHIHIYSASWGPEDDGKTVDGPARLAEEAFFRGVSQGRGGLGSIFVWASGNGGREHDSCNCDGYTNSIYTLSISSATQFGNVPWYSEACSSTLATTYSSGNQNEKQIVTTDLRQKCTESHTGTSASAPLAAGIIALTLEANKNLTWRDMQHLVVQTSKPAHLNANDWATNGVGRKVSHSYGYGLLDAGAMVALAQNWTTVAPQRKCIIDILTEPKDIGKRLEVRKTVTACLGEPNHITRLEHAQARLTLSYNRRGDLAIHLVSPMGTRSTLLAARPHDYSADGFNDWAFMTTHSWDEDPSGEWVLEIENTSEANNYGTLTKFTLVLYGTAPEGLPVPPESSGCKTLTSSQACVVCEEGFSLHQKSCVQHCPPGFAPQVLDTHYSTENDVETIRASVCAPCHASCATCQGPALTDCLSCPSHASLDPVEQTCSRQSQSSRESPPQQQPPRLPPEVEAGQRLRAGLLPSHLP
NPY-Y2 PAM-ag = NPY-Y2 potentiators or agonists, primary screen, cell-based; cells expressing NPY-Y2, potentiator/agonist read-out; activation, % at 3.6 µM; 0.45% of 220,000 active; AID 1359, 2008; in the data active = activation above about 27%;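 note: cells stimulated with NPY near EC25 plus isoproterenol at EC100; 0% = vehicle plus submaximal agonist and 100% = vehicle plus saturating agonist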
NPY-Y1 antag = NPY-Y1 receptor antagonists, primary screen, cell-based | Neuropeptide Y receptor type 1 (Homo sapiens), P25929 | HEK293-CNG Y1 cells, membrane potential fluorescence; NPY at EC95, then isoproterenol | inhibition, % at 3.6 µM | 1% of 200,000 active | AID 1040, 2008;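 active = inhibition above the campaign mean inhibition of all tested compounds plus 3 SD, cut at about 20% in these data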;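 note: 0% = DMSO wells given NPY plus isoproterenol and 100% = isoproterenol alone without NPY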
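Test system – HEK293 Y1/CNG channel cell line · Also added – NPY agonist 25 nM, then isoproterenol 1 µM plus Ro 20-1724 25 µM · Compound dosing – one concentration, 3.6 µM, in 0.4% DMSO · Schedule – compound incubation 1 h at room temperature, readout 45 min post-stimulation · Technique – fluorescence, membrane potential probe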
NPY-Y2 antag = NPY-Y2 receptor antagonists, primary screen, cell-based; inhibition, % at 2.7 µM; Neuropeptide Y receptor type 2 (Homo sapiens), P49146; 0.99% of 140,000 active; NPY-Y2 expressing cells, antagonist mode; in the data active = inhibition above about 17%;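 note: 0% = vehicle with agonist challenge and 100% = reference antagonist with challenge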
KCC2 mod = KCC2 cotransporter modulators, thallium flux, primary screen, cell-based, HEK293 KCC2, FluoZin-2 fluorescence, MLSMR | Solute carrier family 12 member 5 (Homo sapiens), Q9H2X9 | KCC2 cells, thallium flux FluoZin-2 fluorescence | B-score of Tl+ flux slope (higher = more flux/activation; lower = inhibition) at 10 µM | 2.2% of 190,000 active | AID 1456, 2008;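 active = thallium flux slope and its plate-corrected score both differing from the plate sample mean at a set confidence after two filtering rounds, in either direction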;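 note: slope of fluorescence scaled to starting intensity during 10 to 20 s after thallium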
NPY1 pot ag = NPY-Y1 receptor potentiators or agonists, primary screen, cell-based. Neuropeptide Y receptor type 1 (Homo sapiens), P25929. NPY-Y1 expressing cells, potentiator/agonist activation. activation, % at 3.6 µM. 0.37% of 220,000 active; in the data active = activation above about 33%, passing the limit was not always enough;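 note: cells stimulated with NPY at EC10 then isoproterenol at EC100; 0% = low agonist plus stimulus and 100% = saturating agonist plus stimulus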
Active calls of the source: *; . = no result given. Rows were chosen to be rich in hits. Some 3.7% of all compounds tested hit in one or more screens of this group.

SMILES	Furin inh	NPY-Y2 PAM-ag	NPY-Y1 antag	NPY-Y2 antag	KCC2 mod	NPY1 pot ag
CS(=O)(=O)N1CCN(c2ccccc2NC(=S)NC(=O)c2cccs2)CC1	-2	-13	-4	.	0.98	2
CCOc1ccc2nc(NC(=O)Nc3ccccc3)sc2c1	-7	27	-6	-3	.	26
CCc1cccc2c(C(=O)CN3C(=O)NC(C)(c4cccc5ccccc45)C3=O)c[nH]c12 (configuration not stated)	-28	37*	-13	.	.	43*
Cc1nc2ccccn2c1C(=O)CSc1cccc(Cl)c1	-13	-5	7	.	-0.026	-1
Cc1cccc(C)c1NC(=S)NC(=O)c1ccccc1F	-11	-1	7	6	35*	-4
CC1CN(S(=O)(=O)c2ccc(C(=O)Nc3nnc(-c4ccc5c(c4)CCCC5)o3)cc2)CC(C)O1 (configuration not stated)	-2	-6	0	1	7.9*	-2
O=C(CNS(=O)(=O)c1ccccc1)NCC(=O)OCc1ccc(Cl)cc1	-13	-10	.	.	-2.1	25
COc1cc(OC)cc(C(=O)Nc2nc(-c3ccccc3)c(-c3ccccc3)o2)c1	-19	4	-1	5	10*	-12
COc1ccc2c(COC(=O)CCS(=O)(=O)c3ccccc3)cc(=O)oc2c1	-50	2	6	.	0.18	2
Cc1cc(C)n2nc(C(=O)NNC(=O)c3ccccc3)nc2n1	-17	3	5	.	0.36	-23
C=CCn1c(O)c(N=NC(=O)OC(C)(C)C)c2ccccc21	-1	4	2	3	17*	-25
CCOC(=O)c1c(-c2ccc(C)o2)csc1NC(=S)NC(=O)c1cccs1	-8	6	3	-1	6.3*	3
Cc1ccc(N2C(=S)N=C(Nc3ccccc3C)C23CCOC(C)(C)C3)cc1 (configuration not stated)	-13	-1	1	3	24*	-36
C=COCCNC(=S)N1CCOCCOCCN(C(=S)NCCOC=C)CCOCCOCC1	-20	-2	6	.	-0.1	2
O=C(NCCN1CCOCC1)c1cc(Cl)ccc1[N+](=O)[O-]	-23	10	-4	2	1.3	-1
S=c1nc(-c2ccc(Br)cc2)oc2c1CCCC2	-9	-22	5	1	83*	-17
CC(=O)n1cc([C@H]2C=C(C(=O)Nc3ccccc3)O[C@@H](OCCCCO)C2)c2ccccc21	-10	1	-1	.	-5.1*	2
CCOC(=O)/C(C#N)=C1\CCCN1CC(N)=S	-27	4	0	1	-0.19	23
CCCCn1c(-c2csc3c2CCCC3)n[nH]c1=S	-16	10	2	6	3*	2
Cc1ccc2c(c1C)NC(C)CC2C (configuration not stated)	26*	-8	-1	-4	.	-20
CCOC(=O)c1ccc(NC(=S)NC(=O)COc2ccccc2)cc1	-3	10	2	3	18*	8
CC(C)CNC(=O)c1oc2ccccc2c1COc1ccccc1	-14	-6	15	3	-0.027	-29
CCCCn1c(-c2nn(C)cc2Cl)n[nH]c1=S	-9	-6	3	2	1.4	6
COc1ccc(Nc2nc(NC(C)(C)C)nc(N3CCCC3)n2)c(OC)c1	-14	2	6	3	1.5	-2
Cc1cccc(S(=O)(=O)c2c(N)n(Cc3ccco3)c3nc4ccccc4nc23)c1	-12	0	-4	-2	-5.5*	7
SMILES	Furin inh	NPY-Y2 PAM-ag	NPY-Y1 antag	NPY-Y2 antag	KCC2 mod	NPY1 pot ag
CCCCn1c(O)c(N=Nc2ccccn2)c2ccccc21	2	-2	5	8	11*	-8
O=C(COc1ccc(Br)cc1)N/N=C1/SCC(=O)N1Cc1ccco1	-17	-8	-1	.	-0.62	-34
COc1ccc(OCC(O)CNC(=O)Nc2cccc3ccccc23)cc1 (configuration not stated)	-15	2	.	.	-1.8	14
Cc1cccc(C)c1OCC(=O)Nc1ccc(N2CCOCC2)cc1	-8	-6	1	.	-0.67	4
CCOC(=O)CSc1nc2ccc(NC(C)=O)cc2s1	-30	58*	-9	-1	0.28	72*
CCCOc1ccc2ccccc2c1/C=N/n1c(C)nnc1-n1nc(C)cc1C	-13	0	29*	26*	-1.9	-17

Source: PubChem BioAssay (several laboratories)
